According to article PMC4721638 (Integrative biology : quantitative biosciences from nano to …, 2015):
[ ]: non-standard residue; d: D form. Ahx = NCCCCCC(=O)O

T1: RHAMM:HA interaction, immobilized recombinant RHAMM (Mus musculus, UniProt Q00547)
T1 sequence (Q00547 with tags, fused parts or gaps): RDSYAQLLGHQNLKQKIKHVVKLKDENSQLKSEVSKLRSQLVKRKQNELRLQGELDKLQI

T2: peptide 2b (VEGEGEEEGEEY)
T2 peptide: Ac-C[Ahx]VEGEGEEEGEEY-NH2

T3: peptide 14b (FTEAESNMNDLV)
T3 peptide: Ac-C[Ahx]FTEAESNMNDLV-NH2

T4: peptide 10b (EEDFGEEAEEEA)
T4 peptide: Ac-C[Ahx]EEDFGEEAEEEA-NH2


Assays:
[1] = test system: PC3MLN4 cells; test: Cell invasion assay; assay type: cell-based, human; settings: 10 µg/mL, 48 hrs, compared to scrambled peptide control
How it was run: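 Gelatin invadopodia assay: PC3MLN4 cells are plated at 50% confluency on Cy3-gelatin-coated chamber slides in growth medium with test peptide or scrambled control peptide (10 µg/mL each). After 48 h, cells are fixed, stained with FITC-phalloidin and DAPI, and imaged by confocal microscopy to assess degradation of the fluorescent matrix.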

[2] = test system: PC3MLN4 cells; test: Cell adhesion on invasion assay substrates; assay type: cell-based, human; settings: PC3MLN4 on the invasion assay substrates (not shown)
[3] = target: T1, RHAMM:HA interaction, immobilized recombinant RHAMM; test: Competitive ELISA, fluorescein-labelled peptides vs HA; assay type: binding; settings: summary of the competitive ELISA results
[4] = test system: PC3MLN4 cells; test: Anchorage independent growth; assay type: cell-based, human
[5] = target: T2, peptide 2b (VEGEGEEEGEEY); test: SPR
[6] = target: T3, peptide 14b (FTEAESNMNDLV); test: SPR
[7] = target: T4, peptide 10b (EEDFGEEAEEEA); test: SPR

Molecule	Inhibition of the ability to degrade collagen [1]	Inhibition of cell adhesion [2]	Overall efficiency at competing with HA for binding to RHAMM [3]	Effect on anchorage independent proliferation [4]	Kd [5]	Kd [6]	Kd [7]
FTEAESNMNDLV [14a]	80%	no observed inhibition	most efficient at competing with HA	marginal effects	–	–	–
EAFEDEEEEIDG [12a]	–	–	most efficient at competing with HA	–	–	–	–
Recombinant protein RHAMM-CT (aa. 706–767) (domain or fragment) RDSYAQLLGHQNLKQKIKHVVKLKDENSQLKSEVSKLRSQLVKRKQNELRLQGELDKLQI	–	–	–	–	0.024 µM	0.03 µM	0.032 µM
